Assay results: ChEMBL document CHEMBL4622928, “Discovery of 5-(4-methylpiperazin-1-yl)-2-nitroaniline derivatives as a new class of SIRT6 inhibitors” (Bioorg Med Chem Lett, 2020)
Activity calls are given as the source filed them. The rule behind the calls is not given here.

Columns and labels:
[1] = target: T1, NAD-dependent protein deacetylase sirtuin-1 (Homo sapiens, UniProt Q96EB6); test: Inhibition of SIRT1 (unknown origin)
T1 sequence (Q96EB6 whole entry): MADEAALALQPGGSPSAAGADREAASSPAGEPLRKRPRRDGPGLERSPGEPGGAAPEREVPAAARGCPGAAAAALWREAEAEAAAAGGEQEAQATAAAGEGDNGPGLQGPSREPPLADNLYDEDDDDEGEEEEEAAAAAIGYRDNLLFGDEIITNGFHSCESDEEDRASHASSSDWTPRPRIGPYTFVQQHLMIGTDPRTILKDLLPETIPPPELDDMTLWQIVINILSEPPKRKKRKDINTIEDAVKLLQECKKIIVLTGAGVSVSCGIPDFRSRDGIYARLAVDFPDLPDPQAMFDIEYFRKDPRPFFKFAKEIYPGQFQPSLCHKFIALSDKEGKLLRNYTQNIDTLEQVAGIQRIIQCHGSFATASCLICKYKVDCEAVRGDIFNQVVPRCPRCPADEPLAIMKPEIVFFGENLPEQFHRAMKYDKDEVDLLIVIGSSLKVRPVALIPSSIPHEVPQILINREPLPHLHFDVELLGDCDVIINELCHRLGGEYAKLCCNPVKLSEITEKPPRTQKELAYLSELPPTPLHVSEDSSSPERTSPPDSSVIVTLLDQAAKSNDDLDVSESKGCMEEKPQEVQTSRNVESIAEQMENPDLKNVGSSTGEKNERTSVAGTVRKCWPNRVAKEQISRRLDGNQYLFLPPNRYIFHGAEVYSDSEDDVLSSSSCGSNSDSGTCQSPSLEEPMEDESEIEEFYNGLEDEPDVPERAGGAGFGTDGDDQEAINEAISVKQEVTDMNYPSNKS
Procedure, shortened: (§1)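 Each deacetylase was run in a Fluor de Lys (FDL) fluorogenic deacetylation assay as a selectivity screen, with compound tested at concentrations up to 200 μM. IC50 was estimated from the dose-response.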

[2] = target: T2, Polyamine deacetylase HDAC10 (Homo sapiens, UniProt Q969S8); test: Inhibition of HDAC10 (unknown origin); procedure, shortened: as §1
T2 sequence (Q969S8 whole entry): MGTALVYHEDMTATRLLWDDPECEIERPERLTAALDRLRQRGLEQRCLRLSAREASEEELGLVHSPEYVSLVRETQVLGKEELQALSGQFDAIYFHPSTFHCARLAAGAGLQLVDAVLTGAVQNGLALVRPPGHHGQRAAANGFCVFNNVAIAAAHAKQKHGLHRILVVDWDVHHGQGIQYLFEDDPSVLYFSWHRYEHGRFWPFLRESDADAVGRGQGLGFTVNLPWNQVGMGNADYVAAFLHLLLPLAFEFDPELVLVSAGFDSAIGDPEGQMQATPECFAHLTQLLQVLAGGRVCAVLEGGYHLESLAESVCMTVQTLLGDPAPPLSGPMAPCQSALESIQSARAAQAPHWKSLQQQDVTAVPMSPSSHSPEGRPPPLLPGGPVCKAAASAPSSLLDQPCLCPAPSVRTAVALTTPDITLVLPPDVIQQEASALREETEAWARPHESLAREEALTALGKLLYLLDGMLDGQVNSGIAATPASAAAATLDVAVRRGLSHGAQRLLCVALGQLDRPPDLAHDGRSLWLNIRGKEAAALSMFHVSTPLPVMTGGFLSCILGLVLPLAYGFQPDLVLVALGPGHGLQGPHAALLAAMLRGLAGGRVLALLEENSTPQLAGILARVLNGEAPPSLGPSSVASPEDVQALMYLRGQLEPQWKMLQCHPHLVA

Histone deacetylase 9 = Histone deacetylase 9 (Homo sapiens, UniProt Q9UKV0); test: Inhibition of HDAC9 (unknown origin); procedure, shortened: as §1
Histone deacetylase 5 = Histone deacetylase 5 (Homo sapiens, UniProt Q9UQL6); test: Inhibition of HDAC5 (unknown origin); procedure, shortened: as §1
[3] = target: T3, NAD-dependent protein deacylase sirtuin-6 (Homo sapiens, UniProt Q8N6T7); test: Inhibition of SIRT6 in human BxPC3 cells assessed as increase in H3K9Ac expression measured after 48 hrs by Western blot analysis; assay type: cell-based; details: BXPC-3
Procedure, shortened: (§2)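 BxPC-3 cells were exposed to 0.78, 1.56, 3.13, 6.25, 12.5 and 25 μM compound for 48 h. Histone H3K9ac and H3K18ac levels were then assessed by western blot, with β-actin as the loading control. Acetylation increase is read as cellular SIRT6 deacetylase inhibition.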

Histone deacetylase 2 = Histone deacetylase 2 (Homo sapiens, UniProt Q92769); test: Inhibition of HDAC2 (unknown origin); procedure, shortened: as §1
Histone deacetylase 3 = Histone deacetylase 3 (Homo sapiens, UniProt O15379); test: Inhibition of HDAC3 (unknown origin); procedure, shortened: as §1
[4] = target: T3, NAD-dependent protein deacylase sirtuin-6; test: Binding affinity to SIRT6 (unknown origin) by surface plasmon resonance assay
Histone deacetylase 8 = target: T4, Histone deacetylase 8 (Homo sapiens, UniProt Q9BY41); test: Inhibition of HDAC8 (unknown origin); procedure, shortened: as §1
T4 sequence (Q9BY41 whole entry): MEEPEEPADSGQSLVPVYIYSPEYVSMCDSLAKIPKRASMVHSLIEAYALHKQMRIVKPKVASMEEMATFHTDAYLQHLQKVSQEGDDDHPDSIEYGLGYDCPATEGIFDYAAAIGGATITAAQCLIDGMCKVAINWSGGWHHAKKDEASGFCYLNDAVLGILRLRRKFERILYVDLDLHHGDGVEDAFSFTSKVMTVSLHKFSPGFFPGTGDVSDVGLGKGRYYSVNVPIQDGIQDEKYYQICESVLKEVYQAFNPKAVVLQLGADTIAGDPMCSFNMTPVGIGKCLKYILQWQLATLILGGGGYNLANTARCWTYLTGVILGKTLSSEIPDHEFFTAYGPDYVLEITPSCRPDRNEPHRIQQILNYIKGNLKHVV

[5] = Toxicity in mouse assessed as effect on body weight; details: in vivo
Procedure, shortened: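 Normal (non-diabetic) mice were dosed, and blood glucose and body weight were tracked over the study.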

Histone deacetylase 11 = target: T5, Histone deacetylase 11 (Homo sapiens, UniProt Q96DB2); test: Inhibition of HDAC11 (unknown origin); procedure, shortened: as §1
T5 sequence (Q96DB2 whole entry): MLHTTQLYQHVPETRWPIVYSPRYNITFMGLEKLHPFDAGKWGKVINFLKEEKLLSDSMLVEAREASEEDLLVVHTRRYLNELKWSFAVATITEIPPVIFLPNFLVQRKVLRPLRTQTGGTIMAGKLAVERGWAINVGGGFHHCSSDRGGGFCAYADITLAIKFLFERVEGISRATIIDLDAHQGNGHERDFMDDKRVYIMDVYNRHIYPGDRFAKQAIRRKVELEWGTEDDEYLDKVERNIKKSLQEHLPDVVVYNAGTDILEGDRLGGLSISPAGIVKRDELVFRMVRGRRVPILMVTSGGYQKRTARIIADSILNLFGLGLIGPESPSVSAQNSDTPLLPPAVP

[6] = target: T3, NAD-dependent protein deacylase sirtuin-6; test: Inhibition of SIRT6 in human BxPC3 cells assessed as increase in […] expression measured after 48 hrs by Western blot analysis; assay type: cell-based; details: BXPC-3; procedure, shortened: as §2
Mus musculus = test: Antidiabetic activity in mouse model of type-2 diabetes mellitus assessed as reduction in blood glucose at 7.5 to 30 mg/kg, ip; assay type: functional, organism-based
Procedure, shortened: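 High-fat-diet-fed mice served as the type 2 diabetes model. Compound was given by intraperitoneal injection, and blood glucose and body weight were followed over time.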

Histone deacetylase 1 = Histone deacetylase 1 (Homo sapiens, UniProt Q13547); test: Inhibition of HDAC1 (unknown origin); procedure, shortened: as §1
Sequence of Histone deacetylase 1 (Q13547 whole entry): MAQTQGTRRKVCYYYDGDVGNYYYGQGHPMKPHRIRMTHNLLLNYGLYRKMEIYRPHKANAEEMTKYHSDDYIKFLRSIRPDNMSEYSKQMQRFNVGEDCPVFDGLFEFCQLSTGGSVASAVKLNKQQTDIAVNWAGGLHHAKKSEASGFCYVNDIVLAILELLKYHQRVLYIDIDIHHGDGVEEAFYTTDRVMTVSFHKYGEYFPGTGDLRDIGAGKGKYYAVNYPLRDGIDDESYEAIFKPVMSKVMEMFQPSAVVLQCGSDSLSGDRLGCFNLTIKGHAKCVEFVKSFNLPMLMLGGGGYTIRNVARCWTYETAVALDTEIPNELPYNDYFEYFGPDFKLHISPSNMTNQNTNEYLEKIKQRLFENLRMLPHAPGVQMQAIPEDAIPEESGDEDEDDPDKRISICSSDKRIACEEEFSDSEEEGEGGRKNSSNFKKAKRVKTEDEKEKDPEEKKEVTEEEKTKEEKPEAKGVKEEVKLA

T3 sequence (Q8N6T7 whole entry): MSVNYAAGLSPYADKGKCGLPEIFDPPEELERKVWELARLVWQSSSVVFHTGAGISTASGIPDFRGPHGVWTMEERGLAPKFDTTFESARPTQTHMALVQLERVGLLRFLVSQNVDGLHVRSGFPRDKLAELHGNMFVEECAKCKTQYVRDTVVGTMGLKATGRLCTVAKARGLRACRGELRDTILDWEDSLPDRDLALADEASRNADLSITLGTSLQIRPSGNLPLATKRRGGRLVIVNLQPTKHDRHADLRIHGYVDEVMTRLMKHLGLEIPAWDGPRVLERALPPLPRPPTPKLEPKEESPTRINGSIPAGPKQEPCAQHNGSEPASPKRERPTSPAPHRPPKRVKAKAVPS
Sequence of Histone deacetylase 9 (Q9UKV0 whole entry): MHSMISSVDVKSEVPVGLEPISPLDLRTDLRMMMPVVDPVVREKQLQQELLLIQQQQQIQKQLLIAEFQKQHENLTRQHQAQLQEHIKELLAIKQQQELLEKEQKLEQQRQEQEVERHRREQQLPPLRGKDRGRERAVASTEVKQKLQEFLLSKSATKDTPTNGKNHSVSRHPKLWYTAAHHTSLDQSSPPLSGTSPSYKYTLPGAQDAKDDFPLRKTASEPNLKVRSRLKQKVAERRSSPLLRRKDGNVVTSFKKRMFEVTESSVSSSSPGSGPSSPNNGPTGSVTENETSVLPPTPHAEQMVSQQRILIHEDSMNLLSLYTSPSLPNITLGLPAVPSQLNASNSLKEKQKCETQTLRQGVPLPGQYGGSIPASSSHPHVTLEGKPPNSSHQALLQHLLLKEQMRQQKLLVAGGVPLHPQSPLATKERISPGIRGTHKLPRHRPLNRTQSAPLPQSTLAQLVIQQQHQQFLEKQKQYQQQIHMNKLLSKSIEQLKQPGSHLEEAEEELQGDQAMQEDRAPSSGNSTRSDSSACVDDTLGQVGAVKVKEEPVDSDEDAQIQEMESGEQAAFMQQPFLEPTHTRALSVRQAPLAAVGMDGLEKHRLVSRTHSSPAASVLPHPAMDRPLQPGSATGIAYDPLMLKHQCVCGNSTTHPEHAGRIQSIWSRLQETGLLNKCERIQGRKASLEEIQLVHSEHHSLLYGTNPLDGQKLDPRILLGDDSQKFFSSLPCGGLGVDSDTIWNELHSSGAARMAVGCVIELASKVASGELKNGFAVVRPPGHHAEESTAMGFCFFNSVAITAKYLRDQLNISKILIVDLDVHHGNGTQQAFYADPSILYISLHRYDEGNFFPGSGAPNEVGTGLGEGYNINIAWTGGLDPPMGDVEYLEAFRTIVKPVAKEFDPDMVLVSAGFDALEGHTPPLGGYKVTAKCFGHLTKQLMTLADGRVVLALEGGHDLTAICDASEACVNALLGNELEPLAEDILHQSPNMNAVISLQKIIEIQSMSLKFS
Sequence of Histone deacetylase 3 (O15379 whole entry): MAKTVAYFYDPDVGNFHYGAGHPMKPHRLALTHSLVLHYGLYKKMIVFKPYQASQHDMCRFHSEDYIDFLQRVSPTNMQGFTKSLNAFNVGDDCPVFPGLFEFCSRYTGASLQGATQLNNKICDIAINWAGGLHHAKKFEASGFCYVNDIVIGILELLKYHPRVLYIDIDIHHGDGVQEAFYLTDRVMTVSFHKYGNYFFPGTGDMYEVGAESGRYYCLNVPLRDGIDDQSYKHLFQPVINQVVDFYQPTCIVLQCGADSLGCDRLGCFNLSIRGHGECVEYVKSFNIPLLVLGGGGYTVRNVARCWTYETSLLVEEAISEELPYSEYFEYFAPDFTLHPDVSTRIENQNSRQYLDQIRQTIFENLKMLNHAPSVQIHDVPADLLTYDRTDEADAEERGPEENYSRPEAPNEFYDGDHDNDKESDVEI
Sequence of Histone deacetylase 5 (Q9UQL6 whole entry): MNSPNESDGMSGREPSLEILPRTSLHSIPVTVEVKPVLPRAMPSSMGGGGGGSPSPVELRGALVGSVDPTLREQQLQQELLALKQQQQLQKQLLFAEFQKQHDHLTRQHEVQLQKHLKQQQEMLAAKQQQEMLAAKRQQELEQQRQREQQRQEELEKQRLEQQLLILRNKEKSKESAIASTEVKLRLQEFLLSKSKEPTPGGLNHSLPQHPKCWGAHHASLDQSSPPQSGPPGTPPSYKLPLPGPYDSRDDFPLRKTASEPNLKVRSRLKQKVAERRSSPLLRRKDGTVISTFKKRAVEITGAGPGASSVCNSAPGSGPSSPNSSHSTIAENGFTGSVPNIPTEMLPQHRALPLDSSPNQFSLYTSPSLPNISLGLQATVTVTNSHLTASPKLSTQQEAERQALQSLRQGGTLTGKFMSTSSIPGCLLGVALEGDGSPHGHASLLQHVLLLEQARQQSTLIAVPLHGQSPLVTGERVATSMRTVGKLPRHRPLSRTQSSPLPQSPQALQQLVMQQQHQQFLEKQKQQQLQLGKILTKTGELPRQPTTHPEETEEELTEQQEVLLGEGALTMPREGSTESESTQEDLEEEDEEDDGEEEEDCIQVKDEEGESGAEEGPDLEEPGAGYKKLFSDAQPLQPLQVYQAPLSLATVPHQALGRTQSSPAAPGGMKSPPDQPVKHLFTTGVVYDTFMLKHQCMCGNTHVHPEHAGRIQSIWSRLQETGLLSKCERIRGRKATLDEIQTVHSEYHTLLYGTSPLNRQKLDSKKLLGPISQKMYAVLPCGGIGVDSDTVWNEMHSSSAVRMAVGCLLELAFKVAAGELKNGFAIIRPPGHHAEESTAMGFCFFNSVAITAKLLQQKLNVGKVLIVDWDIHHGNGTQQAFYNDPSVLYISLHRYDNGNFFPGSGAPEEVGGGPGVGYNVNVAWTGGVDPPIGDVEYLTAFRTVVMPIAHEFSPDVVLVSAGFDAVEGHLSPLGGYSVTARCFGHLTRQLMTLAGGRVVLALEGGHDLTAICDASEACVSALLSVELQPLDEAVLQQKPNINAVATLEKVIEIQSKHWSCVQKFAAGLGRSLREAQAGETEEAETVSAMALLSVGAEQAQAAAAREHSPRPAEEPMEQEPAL
Sequence of Histone deacetylase 2 (Q92769 whole entry): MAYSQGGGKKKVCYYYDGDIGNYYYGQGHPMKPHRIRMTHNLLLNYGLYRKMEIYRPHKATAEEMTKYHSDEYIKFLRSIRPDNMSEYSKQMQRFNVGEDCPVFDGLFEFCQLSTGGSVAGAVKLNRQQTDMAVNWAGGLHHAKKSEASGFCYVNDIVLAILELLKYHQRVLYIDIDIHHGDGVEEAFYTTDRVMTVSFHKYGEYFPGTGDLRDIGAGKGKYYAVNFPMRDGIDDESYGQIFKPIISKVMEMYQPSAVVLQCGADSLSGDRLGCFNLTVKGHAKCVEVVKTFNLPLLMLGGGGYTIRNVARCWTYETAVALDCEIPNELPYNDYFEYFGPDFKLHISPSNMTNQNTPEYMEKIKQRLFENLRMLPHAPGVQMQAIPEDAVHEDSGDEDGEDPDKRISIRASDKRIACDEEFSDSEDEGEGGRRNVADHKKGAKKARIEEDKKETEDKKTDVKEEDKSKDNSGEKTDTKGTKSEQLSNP

What does the source list for `CN1CCN(c2ccc([N+](=O)[O-])c(N)c2)CC1`?
IC50 [1]: > 200 µM; IC50 [2]: > 200 µM; IC50 (Histone deacetylase 9): > 200 µM; IC50 (Histone deacetylase 5): > 200 µM; inhibition [3]: Dose-dependent effect; IC50 (Histone deacetylase 2): > 200 µM; IC50 (Histone deacetylase 3): > 200 µM; Kd [4]: 9.76 µM; IC50 (Histone deacetylase 8): > 200 µM; Activity [5]: Non-Toxic; IC50 (Histone deacetylase 11): > 200 µM; inhibition [6]: Dose-dependent effect; Activity (Mus musculus): Active; IC50 (Histone deacetylase 1): > 200 µM
